Values joined by “and” are separate entries in the source; they are usually repeats but may differ in a detail not shown here. Identical values can stand only once.
Tests used:
[1] = (§1) Percent total excretion of 3-(thiomethyl)acetaminophen sulfate; type: ADME
In short: (§2)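 Urine was collected for 48 h from dosed rats or mice kept in metabolic cages. It was filtered (0.5 μm) and separated by reverse-phase HPLC at 2 mL/min, starting in phosphate-buffered solvent at pH 7.2. After a 4 min delay, methanol was raised linearly to 50% over 18 min. Detection was at 254 and 280 nm. Each metabolite was quantified from peak area using response factors from standards and expressed as % of total excreted metabolites.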

Rattus norvegicus [2] = assay: (§3) Percent dose excreted in 0-48 hours administered ip to male rat; type: functional
In short: (§4)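 Young adult male Sprague-Dawley rats were dosed i.p. with N-hydroxyacetaminophen in aqueous solution at 1.0 and 2.0 mmol/kg. Animals were held in metabolic cages with standard feed and water ad libitum, and urine was collected over 48 h. Quantitation was by gradient HPLC, using response factors from standard solutions.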

Rattus norvegicus [3] = assay: The compound tested for toxicity in kidney against male rat after intraperitoneal administration of 1.0 mmol/kg; type: organism-based; settings: in vivo, ip
In short: (§5)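 Young adult male Sprague-Dawley rats dosed intraperitoneally at 1.0 or 2.0 mmol/kg in aqueous solution. Animals were kept in metabolic cages with food and water ad libitum, and urine was collected over 48 h. Liver and kidney were examined histologically at 48 h. Liver was graded as vacuolation (1+) or centrilobular necrosis (2+, 3+, 4+); kidney was graded as deep cortical tubular necrosis.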

Mus musculus [4] = assay: The compound tested for toxicity in kidney against male mouse after intraperitoneal administration of 2.0 mmol/kg; type: organism-based; settings: in vivo, ip
In short: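 Young adult male Swiss mice given a single intraperitoneal dose of 2.0 mmol/kg in aqueous solution. Animals were held in metabolic cages with standard feed and water ad libitum, and urine was collected for 48 h. At 48 h, liver and kidneys were taken for histology. Liver was scored as vacuolation (1+) or centrilobular necrosis (2+ to 4+); kidney was scored as deep cortical tubular necrosis.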

Mus musculus [5] = assay: Percent dose excreted in 0-48 hours administered ip to male mouse; type: ADME, organism-based; settings: in vivo
In short: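 Young adult male Swiss mice, previously housed on pine wood-chip bedding, received N-hydroxyacetaminophen in aqueous solution i.p. at 2.0 mmol/kg. They were then kept in metabolic cages with standard feed and water ad libitum. Urine was collected for 48 h and analysed by gradient reverse-phase HPLC, with peak areas calibrated against standard solutions.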

Rattus norvegicus [6] = assay: The compound tested for toxicity in liver against male rat after intraperitoneal administration of 1.0 mmol/kg; type: organism-based; settings: in vivo, ip; in short: as §5
Rattus norvegicus [7] = assay: The compound tested for toxicity in kidney against male rat after intraperitoneal administration of 2.0 mmol/kg; Positive; type: organism-based; settings: in vivo, ip; in short: as §5
Rattus norvegicus [8] = species on record: Rattus norvegicus; assay: (§6) Percent total excretion of acetaminophen; type: functional; in short: as §2
Rattus norvegicus [9] = assay: as §3; type: ADME, organism-based; settings: in vivo; in short: as §4
[10] = (§7) Percent total excretion of N-methoxyacetaminophen glucuronide; type: ADME; in short: as §2
Rattus norvegicus [11] = species on record: Rattus norvegicus; assay: (§8) Percent total excretion of 3-methoxyacetaminophen glucuronide; type: functional; in short: as §2
[12] = as §6; type: ADME; in short: as §2
[13] = (§9) Percent total excretion of acetaminophen glucuronide; type: ADME; in short: as §2
Rattus norvegicus [14] = species on record: Rattus norvegicus; assay: Percent total excretion of acetaminophen cysteine conjugate; type: functional; in short: as §2
Mus musculus [15] = assay: The compound tested for toxicity in liver against male mouse after intraperitoneal administration of 2.0 mmol/kg; settings: in vivo, ip
Rattus norvegicus [16] = species on record: Rattus norvegicus; assay: (§10) Percent total excretion of N-methoxyacetaminophen sulfate; type: functional; in short: as §2
[17] = as §8; type: ADME; in short: as §2
Rattus norvegicus [18] = assay: The compound tested for toxicity in liver against male rat after intraperitoneal administration of 2.0 mmol/kg; type: organism-based; settings: in vivo, ip; in short: as §5
Rattus norvegicus [19] = species on record: Rattus norvegicus; assay: as §7; type: functional; in short: as §2
Rattus norvegicus [20] = species on record: Rattus norvegicus; assay: (§11) Percent total excretion of 3-(thiomethyl)acetaminophen glucuronide; type: functional; in short: as §2
Rattus norvegicus [21] = species on record: Rattus norvegicus; assay: Percent total excretion of acetaminophen sulfate; type: functional; in short: as §2
[22] = as §11; type: ADME; in short: as §2
[23] = (§12) Percent total excretion of acetaminophen-mercapturic acid; type: ADME; in short: as §2
Rattus norvegicus [24] = species on record: Rattus norvegicus; assay: as §9; type: functional; in short: as §2
Rattus norvegicus [25] = species on record: Rattus norvegicus; assay: as §12; type: functional; in short: as §2
Rattus norvegicus [26] = species on record: Rattus norvegicus; assay: as §1; type: functional; in short: as §2
[27] = as §10; type: ADME; in short: as §2
[28] = Percent of total excretion of N-methoxyacetaminophen sulfate; type: ADME; in short: as §2
[29] = Percent of total excretion of acetaminophen cysteine conjugate; type: ADME; in short: as §2
Mus musculus [30] = assay: The compound tested for toxicity in kidney against female mouse after intravenous administration of 2.0 mmol/kg; Normal; type: organism-based; settings: in vivo
In short: (§13)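 Young adult female Swiss mice, previously housed on pine wood-chip bedding. The sodium salt was given in aqueous solution at 2.0 mmol/kg intravenously or 10 mmol/kg intragastrically. Animals were housed in metabolic cages with feed and water ad libitum for 48 h, with urine collected throughout. At 48 h, liver and kidneys were assessed histologically. Liver was graded as vacuolation (1+) or centrilobular necrosis (2+ to 4+); kidney was graded as deep cortical tubular necrosis.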

[31] = Percent of total excretion of acetaminophen sulfate; type: ADME
In short: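 Rats (male Sprague-Dawley, 1.0 or 2.0 mmol/kg ip) and Swiss mice (males 2.0 mmol/kg ip; females 2.0 mmol/kg iv or 10 mmol/kg intragastric) dosed in aqueous solution. Urine was collected over 0–48 h in metabolic cages. Filtered urine went through gradient HPLC (pH 7.2 buffer, 0→50% methanol; 254/280 nm), quantified against standard peak-area response factors. Values are % of total excreted metabolites.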

[32] = Percent of total excretion of acetaminophen glucuronide; type: ADME; in short: as §2
Mus musculus [33] = assay: The compound tested for toxicity in liver against female mouse after intragastric administration of 10 mmol/kg; signifies centrilobular necrosis of liver; type: organism-based; settings: in vivo, po; in short: as §13
Mus musculus [34] = assay: The compound tested for toxicity in kidney against female mouse after intragastric administration of 10.0 mmol/kg; Normal; settings: in vivo
Mus musculus [35] = assay: The compound tested for toxicity in liver against female mouse after intravenous administration of 2.0 mmol/kg; signifies centrilobular necrosis of liver; type: organism-based; settings: in vivo; in short: as §13
[36] = Percent of total excretion of acetaminophen-mercapturic acid; type: ADME; in short: as §2
[37] = Percent of total excretion of N-hydroxyacetaminophen glucuronide; type: ADME; in short: as §2
[38] = Percent of total excretion of acetaminophen; type: ADME; in short: as §2
[39] = Percent of total excretion of 3-(thiomethyl)acetaminophen glucuronide; type: ADME; in short: as §2
[40] = Percent of total excretion of N-methoxyacetaminophen glucuronide; type: ADME; in short: as §2
[41] = Percent of total excretion of 3-(thiomethyl)acetaminophen sulfate; type: ADME; in short: as §2
[42] = Percent of total excretion of 3-methoxyacetaminophen glucuronide; type: ADME; in short: as §2
[43] = Percent of total excretion of N-hydroxyacetaminophen sulfate; type: ADME; in short: as §2

## CC(=O)N(O)c1ccc(O)cc1
[1]
  Total excretion: 9% and 15.9%
Rattus norvegicus [2]
  Dose: 70.9%
Rattus norvegicus [3]
  Toxicity: 0
Mus musculus [4]
  Toxicity: 0
Mus musculus [5]
  Dose: 41.5%
Rattus norvegicus [6]
  Toxicity: 0
Rattus norvegicus [7]
  Toxicity: Positive
Rattus norvegicus [8]
  Total excretion: 7%
Rattus norvegicus [9]
  Dose: 55%
[10]
  Total excretion: 2.3% and 3.4%
Rattus norvegicus [11]
  Total excretion: 0%
[12]
  Total excretion: 5% and 4.5%
[13]
  Total excretion: 18% and 25.9%
Rattus norvegicus [14]
  Total excretion: 0%
Mus musculus [15]
  Toxicity: 2
Rattus norvegicus [16]
  Total excretion: 8.1%
[17]
  Total excretion: 0%
Rattus norvegicus [18]
  Toxicity: 0
Rattus norvegicus [19]
  Total excretion: 1.5%
Rattus norvegicus [20]
  Total excretion: 1.9%
Rattus norvegicus [21]
  Total excretion: 51.3%
[22]
  Total excretion: 2% and 4.1%
[23]
  Total excretion: 13.2% and 6.1%
Rattus norvegicus [24]
  Total excretion: 10.8%
Rattus norvegicus [25]
  Total excretion: 14.5%
Rattus norvegicus [26]
  Total excretion: 5.1%
[27]
  Total excretion: 2.7% and 3%

## CC(=O)Nc1ccc(O)cc1 [ACETAMINOPHEN]
[28]
  Total excretion: 0%
[29]
  Total excretion: 2.9% and 10.4%
Mus musculus [30]
  Toxicity: 0
[31]
  Total excretion: 13.8% and 13.3%
[32]
  Total excretion: 64% and 58.4%
Mus musculus [33]
  Toxicity: 3
Mus musculus [34]
  Toxicity: 0
Mus musculus [35]
  Toxicity: 2
[36]
  Total excretion: 3.5% and 3.8%
[37]
  Total excretion: 0%
[38]
  Total excretion: 11.9% and 12.1%
[39]
  Total excretion: 0.7% and 0.6%
[40]
  Total excretion: 0%
[41]
  Total excretion: 3.3% and 1.5%
[42]
  Total excretion: 0%
[43]
  Total excretion: 0%
